From ChEMBL document CHEMBL2046373, “Discovery of a potent thiadiazole class of histamine h3 receptor antagonist for the treatment of diabetes” (ACS Med Chem Lett, 2012)
pIC50, pKi: −log10 of the molar value.

Key:
Histamine H3 receptor [1] = biological target: Histamine H3 receptor (Homo sapiens, UniProt Q9Y5N1); test: Displacement of [3H]-N-alpha-methylhistamine from human recombinant histamine H3 receptor after 30 mins by scintillation counting
Histamine H3 receptor [2] = biological target: Histamine H3 receptor (Mus musculus, UniProt P58406); test: Displacement of [3H]-N-alpha-methylhistamine from mouse recombinant histamine H3 receptor after 30 mins by scintillation counting
Histamine H3 receptor (Mus musculus, UniProt P58406), sequence (P58406 whole entry): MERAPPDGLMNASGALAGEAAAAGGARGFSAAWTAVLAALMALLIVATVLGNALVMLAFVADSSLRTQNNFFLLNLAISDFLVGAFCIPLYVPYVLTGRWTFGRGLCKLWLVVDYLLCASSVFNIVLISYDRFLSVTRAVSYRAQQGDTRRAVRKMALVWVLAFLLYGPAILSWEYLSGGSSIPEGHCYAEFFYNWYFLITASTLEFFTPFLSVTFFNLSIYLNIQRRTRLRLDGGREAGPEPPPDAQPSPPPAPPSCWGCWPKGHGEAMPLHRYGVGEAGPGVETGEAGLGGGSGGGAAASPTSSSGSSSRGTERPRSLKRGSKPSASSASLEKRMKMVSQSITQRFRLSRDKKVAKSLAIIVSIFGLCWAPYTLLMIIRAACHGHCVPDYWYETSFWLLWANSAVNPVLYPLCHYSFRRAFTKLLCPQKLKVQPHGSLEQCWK

Mus musculus [3] = test: Ex vivo receptor occupancy of histamine H3 receptor in ICR mouse brain cortex using [3H]- N-alpha-Methylhistamine at 30 mg/kg, po after 30 mins by scintillation counting; format: functional
Mus musculus [4] = test: Antihyperglycemic activity in STZ-induced type 2 diabetic model of ICR mouse assessed as reduction of non-fasting blood glucose level at 30 mg/kg, po qd for 2 days; format: functional
Summary of the method: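 Streptozotocin-diabetic ICR mice (STZ 80 mg/kg ip; blood glucose 250–500 mg/dL) received oral dosing at 30 mg/kg once daily. Non-fasting glucose was read daily before each dose. Data are mean ± SEM, n = 12/group, compared with vehicle (0) controls.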

[5] = Drug level in ICR mouse brain at 30 mg/kg, po after 4 hrs; format: ADME, organism-based; set-up: dose 30 mg/kg, route oral; conditions: read-out: Drug uptake
Summary of the method: (§1)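 ICR mice were given a single 30 mg/kg oral dose. Total brain and plasma concentrations were measured 4 h later, and the brain/plasma ratio was taken from these levels.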

Cytochrome P450 2D6 [6] = biological target: T1, Cytochrome P450 2D6 (Homo sapiens, UniProt P10635); test: Inhibition of CYP2D6 under co-incubation conditions; format: ADME; conditions: read-out: INH
T1 sequence (P10635 whole entry): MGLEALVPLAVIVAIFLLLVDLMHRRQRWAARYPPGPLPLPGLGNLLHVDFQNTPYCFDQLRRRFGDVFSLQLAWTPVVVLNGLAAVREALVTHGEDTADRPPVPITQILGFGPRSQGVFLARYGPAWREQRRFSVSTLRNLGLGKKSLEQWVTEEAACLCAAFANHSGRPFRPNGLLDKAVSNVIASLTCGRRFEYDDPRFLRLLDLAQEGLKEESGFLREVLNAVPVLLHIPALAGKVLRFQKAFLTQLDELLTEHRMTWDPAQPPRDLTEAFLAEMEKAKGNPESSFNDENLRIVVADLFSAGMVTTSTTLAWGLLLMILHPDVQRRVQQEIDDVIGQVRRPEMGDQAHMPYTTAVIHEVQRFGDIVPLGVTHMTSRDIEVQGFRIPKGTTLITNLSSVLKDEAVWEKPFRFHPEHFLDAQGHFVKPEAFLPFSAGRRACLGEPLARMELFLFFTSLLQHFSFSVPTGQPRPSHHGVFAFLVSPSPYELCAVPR

hERG (KCNH2) = hERG (KCNH2) (Homo sapiens, UniProt Q12809); test: Inhibition of human ERG at 10 uM by high-throughput rubidium efflux assay
hERG (KCNH2), sequence (Q12809 whole entry): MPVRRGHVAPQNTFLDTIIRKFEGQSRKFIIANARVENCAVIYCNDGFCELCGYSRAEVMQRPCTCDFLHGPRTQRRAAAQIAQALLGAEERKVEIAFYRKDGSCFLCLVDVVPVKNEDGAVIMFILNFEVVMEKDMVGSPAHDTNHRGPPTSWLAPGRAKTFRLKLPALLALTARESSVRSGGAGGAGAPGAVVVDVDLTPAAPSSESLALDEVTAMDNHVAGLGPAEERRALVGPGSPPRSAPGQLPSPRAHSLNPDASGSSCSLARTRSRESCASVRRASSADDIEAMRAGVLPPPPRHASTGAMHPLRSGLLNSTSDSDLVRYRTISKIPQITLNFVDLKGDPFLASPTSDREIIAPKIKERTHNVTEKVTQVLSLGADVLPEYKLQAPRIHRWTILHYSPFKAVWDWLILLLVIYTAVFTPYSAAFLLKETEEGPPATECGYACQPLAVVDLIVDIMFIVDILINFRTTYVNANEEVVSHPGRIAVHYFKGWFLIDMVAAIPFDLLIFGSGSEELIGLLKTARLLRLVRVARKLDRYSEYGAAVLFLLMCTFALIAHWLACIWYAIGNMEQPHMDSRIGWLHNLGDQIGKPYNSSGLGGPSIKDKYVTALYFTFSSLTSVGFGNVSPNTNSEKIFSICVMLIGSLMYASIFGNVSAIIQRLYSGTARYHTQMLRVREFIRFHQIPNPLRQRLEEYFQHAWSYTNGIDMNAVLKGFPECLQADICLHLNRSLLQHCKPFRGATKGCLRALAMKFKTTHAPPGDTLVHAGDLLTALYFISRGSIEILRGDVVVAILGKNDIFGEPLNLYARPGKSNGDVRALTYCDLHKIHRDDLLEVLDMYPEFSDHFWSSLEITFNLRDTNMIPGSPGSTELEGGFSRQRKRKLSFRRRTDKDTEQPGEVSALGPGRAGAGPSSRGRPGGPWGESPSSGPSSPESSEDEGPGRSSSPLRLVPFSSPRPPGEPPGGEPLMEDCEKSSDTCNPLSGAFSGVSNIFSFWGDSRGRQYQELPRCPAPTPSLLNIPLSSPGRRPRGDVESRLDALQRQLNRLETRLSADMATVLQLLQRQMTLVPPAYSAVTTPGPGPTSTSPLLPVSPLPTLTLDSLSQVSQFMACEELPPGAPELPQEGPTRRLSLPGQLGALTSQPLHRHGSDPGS

[7] = Cmax in ICR mouse plasma at 30 mg/kg, po after 4 hrs; format: ADME, organism-based; set-up: dose 30 mg/kg, route oral; summary of the method: as §1
Cytochrome P450 2C9 [8] = biological target: T2, Cytochrome P450 2C9 (Homo sapiens, UniProt P11712); test: Inhibition of CYP2C9 under co-incubation conditions; format: ADME; conditions: read-out: INH
T2 sequence (P11712 whole entry): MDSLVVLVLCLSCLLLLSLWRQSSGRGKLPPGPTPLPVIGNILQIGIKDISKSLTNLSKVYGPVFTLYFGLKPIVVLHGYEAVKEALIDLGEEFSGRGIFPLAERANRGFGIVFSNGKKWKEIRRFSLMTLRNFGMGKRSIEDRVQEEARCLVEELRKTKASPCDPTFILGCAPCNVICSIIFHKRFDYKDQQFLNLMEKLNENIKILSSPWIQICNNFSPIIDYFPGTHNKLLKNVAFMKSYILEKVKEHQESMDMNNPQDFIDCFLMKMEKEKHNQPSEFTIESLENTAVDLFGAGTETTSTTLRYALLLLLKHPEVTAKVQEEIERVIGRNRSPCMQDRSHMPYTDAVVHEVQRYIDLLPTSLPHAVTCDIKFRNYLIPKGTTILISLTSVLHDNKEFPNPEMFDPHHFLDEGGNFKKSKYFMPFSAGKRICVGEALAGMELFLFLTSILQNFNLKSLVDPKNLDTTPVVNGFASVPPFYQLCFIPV

Cytochrome P450 3A4 [9] = biological target: T3, Cytochrome P450 3A4 (Homo sapiens, UniProt P08684); test: Inhibition of CYP3A4 under co-incubation conditions; format: ADME; conditions: read-out: INH
T3 sequence (P08684 whole entry): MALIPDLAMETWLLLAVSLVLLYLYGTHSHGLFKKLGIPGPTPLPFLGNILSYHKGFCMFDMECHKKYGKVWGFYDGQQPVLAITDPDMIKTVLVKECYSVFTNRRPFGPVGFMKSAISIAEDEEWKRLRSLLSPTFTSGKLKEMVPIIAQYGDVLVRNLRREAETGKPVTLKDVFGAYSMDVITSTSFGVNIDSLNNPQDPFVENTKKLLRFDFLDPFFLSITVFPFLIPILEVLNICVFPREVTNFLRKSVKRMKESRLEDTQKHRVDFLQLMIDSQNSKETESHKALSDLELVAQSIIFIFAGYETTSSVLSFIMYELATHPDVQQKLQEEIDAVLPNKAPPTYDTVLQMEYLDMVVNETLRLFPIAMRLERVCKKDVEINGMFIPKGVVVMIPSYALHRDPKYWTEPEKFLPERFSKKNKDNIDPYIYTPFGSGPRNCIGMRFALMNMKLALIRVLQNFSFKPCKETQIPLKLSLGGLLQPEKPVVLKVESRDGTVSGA

Cytochrome P450 3A4 [10] = biological target: T3, Cytochrome P450 3A4; test: Inhibition of CYP3A4 under preincubation conditions; format: ADME; conditions: read-out: INH
[11] = Ratio of drug level in brain to plasma in ICR mouse; format: ADME; conditions: read-out: BPR; summary of the method: as §1
Cytochrome P450 2D6 [12] = biological target: T1, Cytochrome P450 2D6; test: Inhibition of CYP2D6 under preincubation conditions; format: ADME
Cytochrome P450 2C9 [13] = biological target: T2, Cytochrome P450 2C9; test: Inhibition of CYP2C9 under preincubation conditions; format: ADME; conditions: read-out: INH
[14] = AUC (0 to 6 hrs) in rat at 10 mg/kg, po; format: ADME, organism-based; set-up: time < 6 hr, dose 10 mg/kg, route oral; conditions: plasma
Mus musculus [15] = test: Antihyperglycemic activity in po dosed STZ-induced type 2 diabetic model of ICR mouse assessed as reduction of HbA1c level administered qd for 12 days; format: functional, organism-based
Summary of the method: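 STZ diet-induced obese type 2 diabetic mice were dosed orally once daily for 12 days at 10 and 30 mg/kg. The end point was change in glycated hemoglobin (HbA1c), compared with vehicle (0) controls.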

Histamine H3 receptor (Homo sapiens, UniProt Q9Y5N1), sequence (Q9Y5N1 whole entry): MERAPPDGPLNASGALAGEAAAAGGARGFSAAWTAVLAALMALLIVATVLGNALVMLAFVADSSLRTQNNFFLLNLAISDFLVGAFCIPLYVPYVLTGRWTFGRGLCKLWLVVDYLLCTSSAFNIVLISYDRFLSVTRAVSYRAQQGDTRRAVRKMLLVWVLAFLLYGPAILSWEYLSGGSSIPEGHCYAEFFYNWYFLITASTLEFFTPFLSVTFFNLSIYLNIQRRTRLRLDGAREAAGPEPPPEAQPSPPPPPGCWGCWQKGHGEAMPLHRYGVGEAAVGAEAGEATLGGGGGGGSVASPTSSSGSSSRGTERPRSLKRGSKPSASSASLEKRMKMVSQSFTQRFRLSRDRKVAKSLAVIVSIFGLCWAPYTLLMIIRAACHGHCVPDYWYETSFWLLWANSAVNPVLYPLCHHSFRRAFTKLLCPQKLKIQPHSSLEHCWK

pKi (Histamine H3 receptor [1]) | pKi (Histamine H3 receptor [2]) | Compound | other results
7.28 | 7.26 | OC1(c2ccccn2)CCCN(c2nnc(N3CCC(N4CCCCC4)CC3)s2)C1 (stereo unspecified) | –
7.17 | 7.11 | OC1(c2ncccn2)CCCN(c2nnc(N3CCC(N4CCCCC4)CC3)s2)C1 (stereo unspecified) | –
8.52 | 8.40 | c1ccc(C2CN(c3nnc(N4CCC(N5CCCCC5)CC4)s3)CCO2)nc1 (single isomer, unassigned; enantiomer 2) [listing 1 of 2 here] | Activity (Mus musculus [3]): 74%; Activity (Mus musculus [4]): 104.5 mg/dL; concentration at 4 h [5]: 24 ng/g; pIC50 (Cytochrome P450 2D6 [6]): < 4.70; inhibition at 10 µM (hERG (KCNH2)): 26%; Cmax [7]: 1500 ng/mL; pIC50 (Cytochrome P450 2C9 [8]): < 4.70; pIC50 (Cytochrome P450 3A4 [9]): < 4.70; pIC50 (Cytochrome P450 3A4 [10]): < 4.70; Kp [11]: 0.016; INH (Cytochrome P450 2D6 [12]): > 20 µM; pIC50 (Cytochrome P450 2C9 [13]): < 4.70
8.10 | 7.80 | c1cnc(C2CN(c3nnc(N4CCC(N5CCCCC5)CC4)s3)CCO2)cn1 (stereo unspecified) | –
8.30 | 7.96 | c1ccc(C2CN(c3nnc(N4CCC(N5CCCCC5)CC4)s3)CCO2)nc1 (stereo in doubt; 5r) | –
7.92 | 7.31 | C1=C(c2ccccn2)CN(c2nnc(N3CCC(N4CCCCC4)CC3)s2)CC1 | –
7.96 | 7.27 | COC1(c2ccccn2)CCCN(c2nnc(N3CCC(N4CCCCC4)CC3)s2)C1 (stereo unspecified) | –
7.18 | 7.25 | FC1CCCN(c2nnc(N3CCC(N4CCCCC4)CC3)s2)C1 (stereo unspecified) | –
7.47 | 7.17 | c1ccc(C2CN(c3nnc(N4CCC(N5CCCCC5)CC4)s3)CCO2)nc1 (stereo in doubt; 5t) | –
6.92 | 6.92 | O=C1CCCCN1c1nnc(N2CCC(N3CCCCC3)CC2)s1 | –
7.47 | 7.28 | O=C1N(c2nnc(N3CCC(N4CCCCC4)CC3)s2)CCN1C1CCCC1 | –
7.82 | 7.74 | FC1(F)CCN(c2nnc(N3CCC(N4CCCCC4)CC3)s2)CC1 | AUC(0-t) at 6 h [14]: 2490 ng·h/mL
7.34 | 7.17 | OC1CCCN(c2nnc(N3CCC(N4CCCCC4)CC3)s2)C1 (stereo unspecified) | –
– | – | c1ccc(C2CN(c3nnc(N4CCC(N5CCCCC5)CC4)s3)CCO2)nc1 (single isomer, unassigned; enantiomer 2) [listing 2 of 2 here] | Activity (Mus musculus [15]): Dose-dependent effect
7.28 | 7.46 | CC1CN(c2nnc(N3CCC(N4CCCCC4)CC3)s2)CC(C)O1 (stereo unspecified) | AUC(0-t) at 6 h [14]: 4320 ng·h/mL
8.52 | 8.30 | C1=C(c2ccccn2)CCCN1c1nnc(N2CCC(N3CCCCC3)CC2)s1 | Activity (Mus musculus [3]): 85%; concentration at 4 h [5]: 1040 ng/g; pIC50 (Cytochrome P450 2D6 [6]): < 4.70; inhibition at 10 µM (hERG (KCNH2)): 54%; Cmax [7]: 1470 ng/mL; pIC50 (Cytochrome P450 2C9 [8]): < 4.70; pIC50 (Cytochrome P450 3A4 [9]): < 4.70; pIC50 (Cytochrome P450 3A4 [10]): < 4.70; INH (Cytochrome P450 2D6 [12]): > 20 µM; pIC50 (Cytochrome P450 2C9 [13]): < 4.70
7.43 | 7.34 | COC1CCCN(c2nnc(N3CCC(N4CCCCC4)CC3)s2)C1 (stereo unspecified) | –
7.21 | 7.21 | FC1(F)CCN(c2nnc(N3CCC(N4CCCCC4)CC3)s2)C1 | AUC(0-t) at 6 h [14]: 545 ng·h/mL
– | 7.33 | O=C(Nc1nnc(N2CCC(N3CCCCC3)CC2)s1)NC1CCCC1 | –
7.12 | 6.96 | c1ccc(C2CCCN(c3nnc(N4CCC(N5CCCCC5)CC4)s3)C2)cc1 (stereo unspecified) | –
8.40 | 8.15 | FC1(c2ccccn2)CCCN(c2nnc(N3CCC(N4CCCCC4)CC3)s2)C1 (stereo unspecified) | Activity (Mus musculus [3]): 92%; Activity (Mus musculus [4]): 67.91 mg/dL; concentration at 4 h [5]: 674 ng/g; pIC50 (Cytochrome P450 2D6 [6]): < 4.70; inhibition at 10 µM (hERG (KCNH2)): 16%; Cmax [7]: 2970 ng/mL; pIC50 (Cytochrome P450 2C9 [8]): < 4.70; pIC50 (Cytochrome P450 3A4 [9]): < 4.70; pIC50 (Cytochrome P450 3A4 [10]): < 4.70; Kp [11]: 0.227; INH (Cytochrome P450 2D6 [12]): > 20 µM; pIC50 (Cytochrome P450 2C9 [13]): < 4.70
7.52 | 7.49 | O=C1N(c2ccccc2)CCCN1c1nnc(N2CCC(N3CCCCC3)CC2)s1 | –
7.85 | 7.36 | C1=C(c2ncccn2)CN(c2nnc(N3CCC(N4CCCCC4)CC3)s2)CC1 | –
